Experimental data as given in ChEMBL document CHEMBL1131603, “Synthesis and biological activity of chimeric structures derived from the cytotoxic natural compounds dolastatin 10 and dolastatin 15” (J Med Chem, 1998).
Where a SMILES comes first, the peptide text is derived from it. [ ]: non-standard residue; d: D form. The star is where a group is joined. X2 = COC1=CC(=O)N(C(=O)[C@@H](O*)C(C)C)[C@H]1Cc1ccccc1; Dolaproine = CO[C@@H]([C@@H]1CCCN1)[C@@H](C)C(=O)O; NMe2Val = CC(C)[C@@H](C(=O)*)N(C)C; X1 = c1ccc(CC(N*)c2nccs2)cc1; NMeV = CN[C@H](C(=O)O)C(C)C

Tests used:
Tubulin = Tubulin (Bos taurus, UniProt Q6B856+Q862L2+Q862F3); assay: In vitro inhibition of tubulin polymerization measured as turbidity formed by centrifugation; type: protein assay
How it was run: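 Microtubule protein purified from bovine brain by assembly (37 °C)/disassembly (0 °C) cycles in MES buffer (pH 6.6) with glycerol and GTP; used at 2 mg/mL with 1 mM GTP. Compounds added in DMSO; assembly started by temperature jump from 4 to 37 °C and followed by turbidity at 350 nm. IC50 taken as concentration giving 50% inhibition of assembly rate.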

MCF7 [1] = assay: Inhibitory activity against growth of MCF-7 cell line; type: functional, cell-based; conditions: Homo sapiens
How it was run: (§1)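 For MCF7 cells, cultured in supplemented RPMI 1640 (10% fetal calf serum, 10 mM HEPES, pH 7.4), exposure ran 168 h to nine serial dilutions in triplicate. Viability was read by microculture tetrazolium assay. IC50 is the concentration halving optical density relative to untreated controls; ratio is compound IC50 over parent dolastatin IC50.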

L1210 [2] = assay: Inhibitory activity against growth of L1210 cell line; type: functional, cell-based; conditions: Mus musculus
How it was run: (§2)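 L1210 murine leukemia cells in RPMI 1640 with 10% fetal calf serum, 2 mM glutamine, antibiotics and 10 mM HEPES (pH 7.4). Treatment lasted 48 h at nine serial dilutions in triplicate, with a microculture tetrazolium read-out. IC50 gives 50% optical density reduction versus untreated cells; ratio is compound IC50 divided by parent dolastatin IC50.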

MCF7 [3] = assay: Selectivity was evaluated [Selectivity = IC50 / IC50 of Dolastatin] against MCF-7 cell line; type: functional, Homo sapiens; how it was run: as §1
HT-29 [4] = assay: Selectivity was evaluated [Selectivity = IC50 / IC50 of Dolastatin] against HT-29 cell line; type: functional, Homo sapiens
How it was run: (§3)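 HT-29 cells grown in RPMI 1640 with 10% fetal calf serum, 2 mM glutamine, antibiotics and 10 mM HEPES (pH 7.4). Exposed for 96 h to nine serial dilutions in triplicate; growth read by microculture tetrazolium assay. IC50 is the concentration lowering optical density 50% versus untreated controls; ratio is compound IC50 over parent dolastatin IC50.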

L1210 [5] = assay: Selectivity was evaluated [Selectivity = IC50 / IC50 of Dolastatin] against L1210 cell line; type: functional, Mus musculus; how it was run: as §2
HT-29 [6] = assay: Inhibitory activity against growth of HT-29 cell line; type: functional, cell-based; conditions: Homo sapiens; how it was run: as §3

IC50 (Tubulin) [nM] | IC50 (MCF7 [1]) [nM] | IC50 (L1210 [2]) [nM] | IC50 (HT-29 [6]) [nM] | SMILES | Selectivity (MCF7 [3]) | Selectivity (HT-29 [4]) | Selectivity (L1210 [5])
3600 | 0.19 | 1.58 | 396 | CC[C@H](C)[C@@H]([C@@H](CC(=O)N1CCC[C@H]1C(=O)O[C@H](C(=O)N1C(=O)C=C(OC)[C@@H]1Cc1ccccc1)C(C)C)OC)N(C)C(=O)[C@@H](NC(=O)[C@H](C(C)C)N(C)C)C(C)C | 5 | 1365 | 12
13000 | 2.48 | 2.72 | 11.4 | CO[C@H]([C@@H](C)C(=O)NC(Cc1ccccc1)c1nccs1)[C@@H]1CCCN1C(=O)[C@@H]1CCCN1C(=O)[C@H](C(C)C)N(C)C(=O)[C@@H](NC(=O)[C@H](C(C)C)N(C)C)C(C)C (some centres undefined) (NMe2Val-V[NMeV]P[Dolaproine]-X1) | 83 | 190 | 90
1800 | 0.84 | 0.73 | 2.06 | CC[C@]1(O)C[C@H]2CN(CCc3c([nH]c4ccccc34)[C@@](C(=O)OC)(c3cc4c(cc3OC)N(C=O)[C@H]3[C@@](O)(C(=O)OC)[C@H](OC(C)=O)[C@]5(CC)C=CCN6CC[C@]43[C@@H]65)C2)C1 [VINCRISTINE] | – | – | –

SMILES | IC50 (Tubulin) [nM] | IC50 (MCF7 [1]) [nM] | IC50 (L1210 [2]) [nM] | IC50 (HT-29 [6]) [nM] | Selectivity (MCF7 [3]) | Selectivity (HT-29 [4]) | Selectivity (L1210 [5])
COC1=CC(=O)N(C(=O)[C@@H](OC(=O)[C@@H]2CCCN2C(=O)[C@@H]2CCCN2C(=O)[C@H](C(C)C)N(C)C(=O)[C@@H](NC(=O)[C@H](C(C)C)N(C)C)C(C)C)C(C)C)[C@H]1Cc1ccccc1 [DOLASTATIN 15] (NMe2Val-V[NMeV]PP-X2) | 17000 | 0.04 | 0.13 | 0.29 | – | – | –
CC[C@H](C)[C@@H]([C@@H](CC(=O)N1CCC[C@H]1[C@H](OC)[C@@H](C)C(=O)N[C@@H](Cc1ccccc1)c1nccs1)OC)N(C)C(=O)[C@@H](NC(=O)[C@H](C(C)C)N(C)C)C(C)C [DOLASTATIN-10] | 2200 | 0.03 | – | – | – | – | –
